# Source: ChEMBL document CHEMBL1143388 (Bioorg Med Chem, 2009)
# pEC50, pKi: −log10 of the molar value.
# Assays:
# [1] = target: Mu-type opioid receptor (Rattus norvegicus, UniProt P33535); test: Binding affinity to rat MOPR expressed in CHO cells; type: cell-based
# Method in brief: (§1)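 Competitive displacement of [3H]diprenorphine from membranes of CHO cells stably transfected with rat MOPR or mouse DOPR. Buffer: 50 mM Tris-HCl, pH 7.4, with 1 mM EGTA. Ki values were derived from inhibition curves. Each value is the mean of at least three independent experiments run in duplicate.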
# [2] = target: Delta-type opioid receptor (Mus musculus, UniProt P32300); test: Binding affinity to mouse DOPR expressed in CHO cells; type: cell-based; method in brief: as §1
# Chain of Delta-type opioid receptor (P32300 whole entry): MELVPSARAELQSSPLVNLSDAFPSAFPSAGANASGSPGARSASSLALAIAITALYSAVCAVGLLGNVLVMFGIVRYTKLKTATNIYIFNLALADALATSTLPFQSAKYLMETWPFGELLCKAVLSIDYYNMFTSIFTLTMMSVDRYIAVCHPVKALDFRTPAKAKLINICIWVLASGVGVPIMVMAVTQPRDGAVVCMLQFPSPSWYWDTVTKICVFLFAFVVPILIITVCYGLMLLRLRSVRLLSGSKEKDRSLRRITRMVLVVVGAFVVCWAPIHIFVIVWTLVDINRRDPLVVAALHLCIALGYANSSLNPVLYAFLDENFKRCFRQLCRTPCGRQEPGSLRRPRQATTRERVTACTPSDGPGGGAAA
# [3] = target: T1, Kappa-type opioid receptor (Homo sapiens, UniProt P41145); test: Agonist activity at human KOPR expressed in CHO cells assessed as enhancement of [35S]GTPgammaS binding at 10 uM relative to U50488; type: functional, cell-based
# T1 sequence (P41145 whole entry): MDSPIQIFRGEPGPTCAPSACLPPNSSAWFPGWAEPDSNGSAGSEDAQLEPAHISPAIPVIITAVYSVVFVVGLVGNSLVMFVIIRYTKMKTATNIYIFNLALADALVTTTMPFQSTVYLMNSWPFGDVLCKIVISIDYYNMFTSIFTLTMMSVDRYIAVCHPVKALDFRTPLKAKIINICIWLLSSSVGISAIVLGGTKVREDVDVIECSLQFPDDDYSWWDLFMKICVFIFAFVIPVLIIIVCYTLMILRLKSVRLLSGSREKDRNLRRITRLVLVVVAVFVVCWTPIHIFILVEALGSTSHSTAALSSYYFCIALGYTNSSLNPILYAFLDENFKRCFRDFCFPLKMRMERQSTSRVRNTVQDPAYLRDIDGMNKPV
# [4] = target: T1, Kappa-type opioid receptor; test: Displacement of [3H]diprenorphine from human KOPR expressed in CHO cells; type: cell-based
# [5] = target: T1, Kappa-type opioid receptor; test: Agonist activity at human KOPR expressed in CHO cells assessed as enhancement of [35S]GTPgammaS binding; type: functional, cell-based
# Chain of Mu-type opioid receptor (P33535 whole entry): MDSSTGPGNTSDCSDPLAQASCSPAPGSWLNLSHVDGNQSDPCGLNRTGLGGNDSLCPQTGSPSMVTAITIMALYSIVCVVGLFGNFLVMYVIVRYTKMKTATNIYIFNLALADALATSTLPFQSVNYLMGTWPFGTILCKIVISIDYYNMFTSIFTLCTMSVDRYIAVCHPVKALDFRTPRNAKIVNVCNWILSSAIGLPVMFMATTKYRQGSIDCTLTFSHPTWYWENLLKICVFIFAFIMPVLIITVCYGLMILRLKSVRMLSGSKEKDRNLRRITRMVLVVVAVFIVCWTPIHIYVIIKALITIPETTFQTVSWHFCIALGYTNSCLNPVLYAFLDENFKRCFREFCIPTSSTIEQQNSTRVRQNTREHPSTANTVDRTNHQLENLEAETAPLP
SMILES,pKi [1],pKi [2],Emax [3],pKi [4],pEC50 [5]
CCOC[C@@H]1C[C@]2(C)[C@H]3C(=O)[C@@H](OC(C)=O)C[C@@H](C(=O)OC)[C@]3(C)CC[C@H]2C(=O)O1,< 6.00,< 6.00,,,
COC(=O)[C@@H]1C[C@H](OC(C)=O)C(=O)[C@H]2[C@@]1(C)CC[C@H]1C(=O)O[C@H](C(=O)OC(C)C)C[C@]21C,< 6.00,< 6.00,94%,,
CCOC(=O)[C@@H]1C[C@]2(C)[C@H]3C(=O)[C@@H](OC(C)=O)C[C@@H](C(=O)OC)[C@]3(C)CC[C@H]2C(=O)O1,< 6.00,< 6.00,94%,,
COC(=O)[C@@H]1C[C@H](OC(C)=O)C(=O)[C@H]2[C@@]1(C)CC[C@H]1C(=O)O[C@H](COC(C)=O)C[C@]21C,< 6.00,< 6.00,113%,,
COC(=O)[C@@H]1C[C@H](OC(C)=O)C(=O)[C@H]2[C@@]1(C)CC[C@H]1C(=O)O[C@H](C(=O)O)C[C@]21C,< 6.00,< 6.00,99%,7.26,6.78
COC(=O)[C@@H]1C[C@H](OC(C)=O)C(=O)[C@H]2[C@@]1(C)CC[C@H]1C(=O)O[C@H](C(=O)c3cnccn3)C[C@]21C,< 6.00,< 6.00,103%,,
COC(=O)[C@@H]1C[C@]2(C)[C@H]3C(=O)[C@@H](OC(C)=O)C[C@@H](C(=O)OC)[C@]3(C)CC[C@H]2C(=O)O1,< 6.00,< 6.00,99%,,
COC(=O)[C@@H]1C[C@H](OC(C)=O)C(=O)[C@H]2[C@@]1(C)CC[C@H]1C(=O)O[C@H]([C@H](O)c3ccco3)C[C@]21C,< 6.00,< 6.00,111%,,
C=Cc1occc1[C@@H]1C[C@]2(C)[C@H]3C(=O)[C@@H](OC(C)=O)C[C@@H](C(=O)OC)[C@]3(C)CC[C@H]2C(=O)O1,< 6.00,< 6.00,120%,,
COC(=O)[C@@H]1C[C@H](OC(C)=O)C(=O)[C@H]2[C@@]1(C)CC[C@H]1C(=O)O[C@H](c3ccoc3Br)C[C@]21C,< 6.00,< 6.00,,,
COC[C@@H]1C[C@]2(C)[C@H]3C(=O)[C@@H](OC(C)=O)C[C@@H](C(=O)OC)[C@]3(C)CC[C@H]2C(=O)O1,< 6.00,< 6.00,98%,,
COC(=O)[C@@H]1C[C@H](OC(C)=O)C(=O)[C@H]2[C@@]1(C)CC[C@H]1C(=O)O[C@H](C(=O)c3cccs3)C[C@]21C,< 6.00,< 6.00,103%,,
